Assay results published in ChEMBL document CHEMBL1123901, “Inhibition of delayed hypersensitivity reactions by cinnamyl 1-thioglycosides” (J Med Chem, 1987).

Columns and labels:
Assay type in all cases: functional
[1] = species: Cavia porcellus; test: Effect on guinea pig T cell proliferation was tested by measuring the incorporation of [3H]-thymidine uptake at the concentration of 0 uM
Outline: (§1)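 Strain 2 female guinea pigs were immunized with 100 μg OVA in CFA split over the footpads. At day 14 they received mineral oil ip, and the exudate was collected 4 days later. T cells were enriched on nylon wool. 2×10^5 cells per well were cultured with 10% irradiated (2100 rads) exudate cells, OVA (10 μg/mL) and compound, for 72 h at 37 °C in 5% CO2. [3H]thymidine (1 μCi) was added 18-24 h before harvest. Triplicate wells; mean Δcpm ± SD.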

[2] = species: Cavia porcellus; test: Inhibitory activity against [3H]thymidine uptake by cinnamyl 1-thioglycosides in guinea pig T cell proliferation; outline: as §1
[3] = species: Cavia porcellus; test: Effect on guinea pig T cell proliferation was tested by measuring the incorporation of [3H]thymidine uptake at the concentration of 10 uM; outline: as §1
[4] = species: Cavia porcellus; test: Effect on guinea pig T cell proliferation was tested by measuring the incorporation of [3H]-thymidine uptake at the concentration of 100 uM; outline: as §1
[5] = species: Cavia porcellus; test: Effect on guinea pig T cell proliferation was tested by measuring the incorporation of [3H]thymidine uptake at the concentration of 1000 uM; outline: as §1
[6] = species: Cavia porcellus; test: Effect on guinea pig T cell proliferation was tested by measuring the incorporation of [3H]thymidine uptake at the concentration of 500 uM; outline: as §1
[7] = species: Cavia porcellus; test: Effect on guinea pig T cell proliferation was tested by measuring the incorporation of [3H]thymidine uptake at the concentration of 750 uM; outline: as §1
[8] = species: Cavia porcellus; test: Effect on guinea pig T cell proliferation was tested by measuring the incorporation of [3H]thymidine uptake at the concentration of 250 uM; outline: as §1
[9] = species: Cavia porcellus; test: [3H]-Thymidine uptake was determined by liquid scintillation spectroscopy in ovalbumin (OVA) pulsed compound 2 treated Macrophages
Outline: (§2)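 Guinea pig PELs and irradiated (2100 rads) exudate macrophages were each preincubated with compound (1 mM or 500 μM, depending on agent) for 18 h at 37 °C, then washed. Macrophages were pulsed with OVA 100 μg/mL for 1 h at 37 °C and washed. Cells were viability-adjusted by trypan blue and mixed, with or without OVA 10 μg/mL. Culture ran 72 h at 37 °C with [3H]thymidine read by scintillation, as mean Δcpm × 10^-3.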

[10] = species: Cavia porcellus; test: [3H]thymidine uptake was determined by liquid scintillation spectroscopy in ovalbumin pulsed Macrophages
Outline: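 Pretreatment protocol. Strain 2 female guinea pigs immunized with OVA in CFA (100 μg OVA; 0.1 mL/foot); mineral oil given ip at day 14, peritoneal exudate collected 4 days later. Nylon-wool-enriched T cells (PELs) and irradiated (2100 rads) exudate macrophages each incubated with sugar derivative 18 h at 37 °C, then washed. Macrophages pulsed with OVA 100 μg/mL for 1 h at 37 °C and washed. Viability adjusted by trypan blue; populations mixed and cultured 72 h at 37 °C. [3H]thymidine (1 μCi) added 18-24 h before harvest; read by liquid scintillation as mean Δcpm ×10^-3.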

[11] = species: Cavia porcellus; test: [3H]-Thymidine uptake was determined by liquid scintillation spectroscopy in compound 21 treated Macrophages pretreated with 500 uM of 21 at 37 degree C for 18 h; outline: as §2
[12] = species: Cavia porcellus; test: [3H]-Thymidine uptake was determined by liquid scintillation spectroscopy in 21 pretreated OVA pulsed Macrophages plus OVA (10 ug/mL) pretreated with 500 uM of 21 at 37 degree C for 18 h; outline: as §2
[13] = species: Cavia porcellus; test: [3H]thymidine uptake was determined by liquid scintillation spectroscopy in 3 treated Macrophages plus OVA (10 ug/mL); outline: as §2
[14] = species: Cavia porcellus; test: [3H]thymidine uptake was determined by liquid scintillation spectroscopy in Macrophages; outline: as §2
[15] = species: Cavia porcellus; test: [3H]-Thymidine uptake was determined by liquid scintillation spectroscopy in Macrophages pretreated with 500 uM 21 at 37 degree C for 18 h; outline: as §2
[16] = species: Cavia porcellus; test: [3H]-Thymidine uptake was determined by liquid scintillation spectroscopy in OVA pulsed Macrophages pretreated with 500 uM of 21 at 37 degree C for 18 h; outline: as §2
[17] = species: Cavia porcellus; test: [3H]thymidine uptake was determined by liquid scintillation spectroscopy in OVA pulsed compound 21 pretreated Macrophages pretreated with 500 uM of 21 at 37 degree C for 18 h; outline: as §2
[18] = species: Cavia porcellus; test: [3H]-Thymidine uptake was determined by liquid scintillation spectroscopy in compound 21 pretreated Macrophages plus OVA (ug/mL) pretreated with 500 uM of 21 at 37 degree C for 18 h; outline: as §2
[19] = species: Cavia porcellus; test: [3H]thymidine uptake was determined by liquid scintillation spectroscopy in compound 21 pretreated OVA pulsed Macrophages plus OVA (10 ug/mL); outline: as §2
[20] = species: Cavia porcellus; test: [3H]thymidine uptake was determined by liquid scintillation spectroscopy in compound 2 treated Macrophages; outline: as §2
[21] = species: Cavia porcellus; test: Inhibitory activity against [3H]thymidine uptake by cinnamyl 1-thioglycosides using guinea pig T cell proliferation assay
[22] = species: Cavia porcellus; test: [3H]thymidine uptake was determined by liquid scintillation spectroscopy in 2 pretreated OVA pulsed Macrophages plus OVA (10 ug/mL) pretreated with 500 uM 2 at 37 degree C for 18 h; outline: as §2
[23] = species: Cavia porcellus; test: [3H]thymidine uptake was determined by liquid scintillation spectroscopy in Macrophages pretreated with 500 uM 2 at 37 degree C for 18 h; outline: as §2
[24] = species: Cavia porcellus; test: [3H]thymidine uptake was determined by liquid scintillation spectroscopy in OVA pulsed Macrophages pretreated with 500 uM 2 at 37 degree C for 18 h; outline: as §2
[25] = species: Cavia porcellus; test: [3H]-Thymidine uptake was determined by liquid scintillation spectroscopy in OVA pulsed compound 2 pretreated Macrophages pretreated with 500 uM 2 at 37 degree C for 18 h; outline: as §2
[26] = species: Cavia porcellus; test: [3H]-Thymidine uptake was determined by liquid scintillation spectroscopy in compound 2 pretreated Macrophages plus OVA (ug/mL) pretreated with 500 uM 2 at 37 degree C for 18 h; outline: as §2
[27] = species: Cavia porcellus; test: [3H]thymidine uptake was determined by liquid scintillation spectroscopy in compound 2 treated Macrophages pretreated with 500 uM 2 at 37 degree C for 18 h; outline: as §2
[28] = system: Mus musculus; test: Compound was administered intraperitoneally to mice before increase in foot-pad thickness at a dose of 10 mg/kg; details: route intraperitoneal
Outline: (§3)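 DTH in A/J female mice (20-23 g): cyclophosphamide 200 mg/kg sc, then iv sensitization with 10^8 washed SRBC 3 days later. On day 6 after sensitization, one hind footpad challenged with 10^8 SRBC in 20 μL, the other given saline. Dosing ip or po to overnight-fasted mice 20 min before challenge. Swelling read at 24 and 48 h as antigen minus saline footpad (mm × 10), by constant-pressure caliper.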

[29] = system: Mus musculus; test: Compound was administered intraperitoneally to mice before increase in foot-pad thickness at a dose of 3 mg/kg; details: route intraperitoneal; outline: as §3
[30] = system: Mus musculus; test: Compound was administered orally to mice before increase in foot-pad thickness at a dose of 10 mg/kg; details: route oral; outline: as §3
[31] = system: Mus musculus; test: Compound was administered orally to mice before increase in foot-pad thickness at a dose of 3 mg/kg; details: route oral; outline: as §3
[32] = system: Mus musculus; test: Compound was administered orally to mice before increase in foot-pad thickness at a dose of 30 mg/kg; details: route oral; outline: as §3
[33] = system: Mus musculus; test: Percent reduction in mice after oral administration 10 mg/kg; outline: as §3
[34] = system: Mus musculus; test: Percent reduction in mice after intraperitoneal administration 3 mg/kg; outline: as §3
[35] = system: Mus musculus; test: Percent reduction in mice after intraperitoneal administration of 30 mg/kg; outline: as §3
[36] = system: Mus musculus; test: Percent reduction in mice after oral administration 3 mg/kg; outline: as §3
[37] = system: Mus musculus; test: Percent reduction in mice after oral administration of 30 mg/kg; outline: as §3
[38] = system: Mus musculus; test: Percent reduction in mice after intraperitoneal administration 10 mg/kg; outline: as §3
[39] = species: Cavia porcellus; test: [3H]thymidine uptake was determined by liquid scintillation spectroscopy in compound 2 pretreated OVA pulsed Macrophages plus OVA (10 ug/mL); outline: as §2
[40] = system: Mus musculus; test: Compound was administered intraperitoneally to mice before increase in foot-pad thickness at a dose of 30 mg/kg; details: route intraperitoneal; outline: as §3

For `COCC1OC(SC/C=C/c2ccccc2)C(O)C(O)C1O` (stereo unspecified), the Activity [1] was 88 Δcpm x10e-3, the IC50 ([2]; Cavia porcellus, T-cell, 72 h) was 41 µM and the Activity [3] was 97 Δcpm x10e-3. For the same compound, the Activity [4] was 36.2 Δcpm x10e-3, the Activity [5] was 0 Δcpm x10e-3 and the Activity [6] was 0 Δcpm x10e-3. For the same compound, the Activity [7] was 0 Δcpm x 10^-3 and the Activity [8] was 1.23 Δcpm x10e-3.
In the case of `OCC1OC(SC/C=C/c2ccccc2)C(O)C(O)C1O` (stereo in doubt; 3), the Activity [1] is reported as 80.3 Δcpm x10e-3, the IC50 ([2]; Cavia porcellus, T-cell, 72 h) is reported as 871 µM and the Activity [3] is reported as 75.3 Δcpm x10e-3. The Activity [4] was 66.7 Δcpm x10e-3, the Activity [5] was 42 Δcpm x10e-3 and the Activity [6] was 62.7 Δcpm x10e-3. The Activity [7] was 38.4 Δcpm x 10^-3 and the Activity [8] was 67.8 Δcpm x10e-3.
For `CC(=O)NCC1OC(SC/C=C/c2ccccc2)C(O)C(O)C1O` (stereo unspecified), the Activity [1] was 79.8 Δcpm x10e-3, the Activity [3] was 70.7 Δcpm x10e-3 and the Activity [4] was 66.6 Δcpm x10e-3. For the same compound, the Activity [5] was 36 Δcpm x10e-3, the Activity [6] was 39.3 Δcpm x10e-3 and the Activity [7] was 38.8 Δcpm x 10^-3. For the same compound, the Activity [8] was 52.9 Δcpm x10e-3.
In the case of `CC1OC(SC/C=C/c2ccccc2)C(O)C(O)C1O` (stereo in doubt; 21), the “Delta cpm x10e-3” value [9] is reported as 13.97, the “Delta cpm x10e-3” value [10] is reported as 45.43 and the Activity [1] is reported as 89.1 Δcpm x10e-3. The IC50 ([2]; t-cell) was 102 µM, the Activity [3] was 86.5 Δcpm x10e-3 and the Activity [4] was 66.3 Δcpm x10e-3. The Activity [5] was 0 Δcpm x10e-3, the Activity [6] was 0.11 Δcpm x10e-3 and the Activity [7] was 0 Δcpm x 10^-3. The “Delta cpm x10e-3” value [11] was 1.62, the “Delta cpm x10e-3” value [12] was 3.82 and the “Delta cpm x10e-3” value [13] was 14.22. The “Delta cpm x10e-3” value [14] was 1.46, the “Delta cpm x10e-3” value [15] was 1.34 and the “Delta cpm x10e-3” value [16] was 29.03. The “Delta cpm x10e-3” value [17] was 2.63, the “Delta cpm x10e-3” value [18] was 2.63 and the “Delta cpm x10e-3” value [19] was 11.14. For the same compound, the “Delta cpm x10e-3” value [20] was 2.26 and the Activity [8] was 26.7 Δcpm x10e-3.
For `OCC1OC(OCC2OC(SCC=Cc3ccccc3)C(O)C(O)C2O)C(O)C(O)C1O` (stereo unspecified), the Activity [1] was 86.9 Δcpm x10e-3, the IC50 ([2]; Cavia porcellus, T-cell) was 340 µM and the Activity [3] was 64.2 Δcpm x10e-3. For the same compound, the Activity [4] was 54.9 Δcpm x10e-3, the Activity [5] was 3.85 Δcpm x10e-3 and the Activity [6] was 28.9 Δcpm x10e-3. The Activity [7] was 13.04 µM and the Activity [8] was 34.1 Δcpm x10e-3.
With `OCC1OC(SC/C=C/c2ccccc2)C(O)C(O)C1O` (stereo in doubt; 2) the Delta cpm x10e-3 [9] was 27.8, the “Delta cpm x10e-3” value [10] was 41.36 and the Activity [1] was 82.4 Δcpm x10e-3. The IC50 [21] was 198 µM, the Activity [3] was 95.9 Δcpm x10e-3 and the Activity [4] was 63.6 Δcpm x10e-3. For the same compound, the Activity [5] was 0.18 Δcpm x10e-3, the Activity [6] was 0.04 Δcpm x10e-3 and the Activity [7] was 0 Δcpm x 10^-3. For the same compound, the “Delta cpm x10e-3” value [22] was 12.06, the “Delta cpm x10e-3” value [13] was 14.5 and the “Delta cpm x10e-3” value [14] was 1.31. For the same compound, the “Delta cpm x10e-3” value [23] was 1.16, the “Delta cpm x10e-3” value [24] was 30.35 and the “Delta cpm x10e-3” value [25] was 14.2. For the same compound, the “Delta cpm x10e-3” value [26] was 8.7, the “Delta cpm x10e-3” value [20] was 1.89 and the “Delta cpm x10e-3” value [27] was 1.07. For the same compound, the Activity [28] was 2.46 mm x10, the Activity [29] was 7.3 mm x10 and the Activity [30] was 0.82 mm x10. It also gave an Activity [31] of 0.85 mm x10, an Activity [32] of 0.82 mm x10 and a Reduction [33] of 30%. The Reduction [34] was 0%, the Reduction [35] was 63% and the Reduction [36] was 27%. The Reduction [37] was 30%, the Reduction [38] was 56% and the “Delta cpm x10e-3” value [39] was 18.94. For the same compound, the Activity [8] was 17.6 Δcpm x10e-3 and the Activity [40] was 2.07 mm x10.
In the case of `CC1OC(SC/C=C/c2ccccc2)C(O)C(O)C1O` (stereo in doubt; 5), the Activity [1] is reported as 147 Δcpm x10e-3, the IC50 ([2]; t-cell) is reported as 525 µM and the Activity [3] is reported as 144 Δcpm x10e-3. For the same compound, the Activity [4] was 130 Δcpm x10e-3, the Activity [5] was 17.5 Δcpm x10e-3 and the Activity [6] was 66.6 Δcpm x10e-3. For the same compound, the Activity [7] was 31.8 Δcpm x 10^-3 and the Activity [8] was 109 Δcpm x10e-3.
